High-throughput results: PubChem BioAssay, Broad Institute
Sampled rows, rich in hits. Any-hit rate of the full collection: about 1.7%.
Vif imaging: HIV Vif self-association inhibitors, primary screen, imaging, HEK293T, single point. AID 602346, 2012. inhibition, % at 7.49 µM. HEK293T cells, Vif self-association by quenched fluorescence, 24 h. hit rate 0.35% among 340,000; in the data active = inhibition above about 50%, passing the limit was not always enough
Statin myotox sup: suppressors of statin myotoxicity in C2C12 myotubes, primary screen, cell-based, single point, plate reader; AID 602340, 2012; C2C12 myotubes + simvastatin, ATP luminescence, 48 h; scaled: DMSO 0, geranylgeraniol control 100; rescue of ATP level, % at 7.49 µM; hit rate 0.78% among 330,000;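 active = mean ATP rescue above about 67%, or every replicate alone reaching that limit, limit read from the data, passing the limit was not always enough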;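 also: myotubes were challenged with 10 µM simvastatin during compound exposure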
SR-BI HDL uptake: inhibitors of SR-BI mediated HDL lipid uptake, primary screen, ldlA[mSR-BI] cells, fluorescence, single point; Scavenger receptor class B member 1 (Mus musculus), Q61009; ldlA[mSR-BI] CHO cells, DiI-HDL uptake fluorescence, 3 h; inhibition, % at 12.5 µM; hit rate 0.96% among 320,000; AID 488896, 2010;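 active = mean replicate inhibition of at least 70% and a set share of replicates each scoring 70 or more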;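 also: 0% = median of neutral control wells and 100% = median of positive control wells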
Target sequence (Q61009 whole entry, looked up): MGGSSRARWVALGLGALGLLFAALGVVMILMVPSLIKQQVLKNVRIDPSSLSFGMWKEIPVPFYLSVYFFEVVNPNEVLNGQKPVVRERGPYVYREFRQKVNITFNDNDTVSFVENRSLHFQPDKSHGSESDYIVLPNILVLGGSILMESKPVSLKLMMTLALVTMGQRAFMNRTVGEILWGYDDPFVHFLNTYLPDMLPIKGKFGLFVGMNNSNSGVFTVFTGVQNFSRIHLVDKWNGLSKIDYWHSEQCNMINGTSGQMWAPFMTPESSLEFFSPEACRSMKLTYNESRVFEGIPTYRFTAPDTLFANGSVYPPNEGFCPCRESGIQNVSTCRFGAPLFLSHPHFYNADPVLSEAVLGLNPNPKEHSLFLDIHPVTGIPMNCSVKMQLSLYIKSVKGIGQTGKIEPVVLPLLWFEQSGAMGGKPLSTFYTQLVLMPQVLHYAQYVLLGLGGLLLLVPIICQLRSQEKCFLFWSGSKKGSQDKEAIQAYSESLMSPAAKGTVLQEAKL
SR-BI DiI-HDL act: activators of SR-BI mediated DiI-HDL uptake, primary screen, ldlA[mSR-BI] CHO cells, DiI fluorescence. 3 h; 100 = double the neutral-control signal. activation, % at 12.5 µM. hit rate 0.096% among 320,000;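 active = mean replicate activation of at least 60% and every replicate at or above 60%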;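 also: 0% = median plate neutral-control signal and 100% = twice that signal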
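Test system: SR-BI-overexpressing, LDLR-lacking CHO cells. Measured by: DiI fluorescence, bottom read. Medium: Ham's F12 with 0.5% BSA, HEPES 25 mM, pH 7.4. Timing: 3 h uptake period with compound, 37 °C.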
Starred values were filed as active, the others as inactive; / = no result given; ! = a repeat was not active.

SMILES	Vif imaging	Statin myotox sup	SR-BI HDL uptake	SR-BI DiI-HDL act
Cc1nc(NC(=O)/C=C/c2ccccc2)sc1C(=O)Nc1ccccc1	-1	/	76*	-76
Cc1cccn2c(=O)c3cc(C(=O)NCCC4=CCCCC4)n(C)c3nc12	2	127*	22	-22
COc1ccc(NC(=O)Nc2ccc3c(c2)CC(=O)N([C@H](C)CO)C[C@@H](C)[C@H](CN(C)C(=O)Nc2ccc(F)cc2)O3)cc1	/	19	/	/
Cn1cc(C(=O)c2ccc(Cl)cc2Cl)cc1C(=O)N/N=C(\N)COc1ccc(Cl)cc1Cl	0	/	83*	-83
CCCn1c(SCC(=O)NNC(=O)c2ccc(C)cc2)nnc1C(C)C	55*	12	/	/
Cc1ccc(Cn2ccsc2=NC(=O)COC(=O)c2ccc(NC(=O)CC#N)cc2)cc1	-9	-9	77*	-77
C[C@H](CO)N1C[C@H](C)[C@H](CN(C)S(=O)(=O)c2cccs2)Oc2ccc(NC(=O)Cc3cn(C)c4ccccc34)cc2CC1=O	/	-28	/	/
C[C@@H]1CN([C@H](C)CO)C(=O)Cc2cc(NS(=O)(=O)c3cccs3)ccc2O[C@H]1CN(C)C(=O)Nc1ccccc1	/	2	/	/
CC(=NCCCn1ccnc1)C1=C(O)c2ccccc2C1=O	-4	21	-61	61*
C[C@H](CO)N1C[C@H](C)[C@H](CN(C)Cc2ccc(C(=O)O)cc2)Oc2ccc(NC(=O)C3CC3)cc2CC1=O	/	-5	/	/
COCCNC(=O)C[C@@H]1CC[C@H]2[C@@H](COC[C@H](O)CN2C(=O)Nc2ccc3c(c2)OCO3)O1	/	2	/	/
O=C(CCn1cccc1)NC1CCCc2ccccc21 (configuration not stated)	8	152*	-9	9
CS(=O)(=O)Nc1ccc2c(c1)[C@H]1C[C@@H](CC(=O)N3CCCCC3)O[C@H](CO)[C@H]1O2	/	-1	/	/
COc1ccc(S(=O)(=O)Nc2cccc3c2O[C@H](CN(C)C)[C@@H](C)CN([C@H](C)CO)C3=O)cc1	13	127*!	-8	8
CCCNC(=O)C[C@H]1CC[C@@H]2[C@H](COC[C@H](O)CN2C(=O)c2ccc(F)cc2)O1	/	2	/	/
COCCc1nnc(NC(=O)Cc2ccccc2)s1	-2	89*	-20	20
O=C(c1ccc(F)cc1)N1CCC(N2CCOCC2)CC1	0	/	-22	22
O=C(NNC(=O)c1cc(-c2ccncc2)nc2ccccc12)c1ccccc1O	7	-5	94*	-94
COC(=O)c1cn(C(=O)OC)c2ccccc12	19	/	1	-1
CC(C)C12CN3CC(C(C)C)(CN(C1)C3c1ccccc1O)C2=O (configuration not stated)	-5	11	-4	24
COc1cccc(-c2c(-c3cc(OC)cc(OC)c3)n(C)c3ccc(-c4ccc5[nH]ccc5c4)cc23)c1	0	-20	63	-63
COc1ccc(C(=O)Nc2ccc(N3CCOCC3)cc2)cc1S(=O)(=O)N1CCCC1	1	-3	64	-64
CCN1/C(=C2/SC(=S)N(NC(C)=O)C2=O)Sc2ccc(OC)cc21	71*	-20	14	-14
Cc1ccc(S(=O)(=O)N[C@H]2CC[C@@H](CCn3cc(C4(O)CCCC4)nn3)O[C@H]2CO)cc1	/	3	/	/
CC(c1nc2ccccc2c(=O)[nH]1)N1CCN(C)CC1 (configuration not stated)	/	117*	-12	12
SMILES	Vif imaging	Statin myotox sup	SR-BI HDL uptake	SR-BI DiI-HDL act
O=[N+]([O-])c1cccc(-c2ccc(/C=N/Nc3nc(N4CCCCC4)nc(N4CCCCC4)n3)o2)c1	-12	/	84*	-84
COc1ccc(C(=O)c2ccc(N(C)C)cc2)c(OC)c1	-3	/	-8	8
C[C@H](CO)N1C[C@H](C)[C@H](CN(C)S(C)(=O)=O)Oc2c(NS(=O)(=O)c3cn(C)cn3)cccc2C1=O	/	27	/	/
COc1cc(OC)c(OC)cc1/C=N/Nc1nc2ccccc2[nH]1	-1	/	9	-9
COCC#Cc1ccc2c(c1)O[C@H](CN(C)C(=O)CN(C)C)[C@H](C)CN([C@H](C)CO)S2(=O)=O	/	-3	/	/
O=C(NCc1ccco1)C(c1ccc(F)cc1)N(Cc1cccnc1)C(=O)Cn1nnc2ccccc21 (configuration not stated)	-6	102*	-18	18
O=C(Cn1nc(-c2ccccc2)ccc1=O)Nc1ccc(N2CCN(C(=O)c3ccccc3)CC2)cc1	0	/	11	-11
N#CCCN1CCN(CCC#N)CC1	0	5	-15	15
CCOC(=O)C1=C(O)/C(=C/c2ccc(-c3ccccc3C(=O)O)o2)SC1=Nc1ccc(C)cc1	-9	7	/	/
O=C(CN1C(=O)NC2(CCCC2)C1=O)N1CCN(C(=O)c2ccco2)CC1	-6	12	-13	13
CNC[C@@H]1Oc2ccc(NS(=O)(=O)c3ccc(C)cc3)cc2CC(=O)N([C@H](C)CO)C[C@H]1C	/	-15	/	/
CO[C@H]1CN(C)C(=O)c2cc(NC(=O)Nc3ccc(Cl)cc3)ccc2OC[C@@H](C)N(C)C[C@@H]1C	/	-7	/	/
CCc1nn(C(C)C(=O)NCCN2CCN(c3cccc(C)c3C)CC2)c(=O)c2cc3occc3n12 (configuration not stated)	/	10	80*	-80
O=C(C[C@@H]1CC[C@H]2[C@@H](COC[C@@H](O)CN2CCC(F)(F)F)O1)NCc1ccc(Oc2ccccc2)cc1	/	18	/	/
O=C(O)CCCCCCCCc1cn(Cc2ccc(C(=O)c3ccccc3)cc2)nn1	/	/	-3	3
COc1ccc(NC(=O)Nc2cccc3ccccc23)c(OC)c1	11	-6	71*	-71
CCN(CC)c1ccc(/C=N/Nc2nc3ccccc3[nH]2)c(O)c1	19	-332	114*	-114
COc1cc(/C=N/N2C(=O)CSC2=S)ccc1O	1	-12	-12	12
O=C(CCN1CCOCC1)NNC(=S)NC(=O)c1ccccc1	69*	-6	-33	33
COc1ccc(C2(CNC(=O)CCC(=O)O)CCCC2)cc1	5	86*	-19	19
O=C(N/N=C/c1ccc2nccnc2c1)c1ccc(Br)cc1	-4	/	/	/
Cc1nc2sccn2c(=O)c1Cl	11	5	-17	17
O=C(N/N=C/c1cc(O)ccc1Br)c1cccnc1	-4	36	77*	-77
